Screening data deposited in PubChem by several laboratories.
ABCB1 inh: blocks JC-1 efflux by human ABCB1 transporter; hit rate 0.067% among 190,000; CCRF-Adr cells, flow cytometry; P08183; inhibition, % at 6.6 µM; in the data active means inhibition above about 40%;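 further: 0% = vehicle and 100% = reference inhibitor; higher value means more JC-1 retained so stronger ABCB1 efflux block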
Diaph act CS: counter-screen for diaphorase-based assays: diaphorase activators and chemical reducers | Diaphorase/resazurin coupled assay, resorufin fluorescence, 16 min; active compounds read high; 1 = vehicle wells, 0 = NADH-free wells | activation factor at 20 µM | hit rate 0.005% among 190,000;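 active means diaphorase activity raised at least twofold by the compound at 20 µM; inactive means activation factor below 2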
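Material: Clostridium kluyveri diaphorase, purified enzyme; Quantity: enzyme 0.07 U/mL final; Medium: HEPES pH 7.4 buffer with MgCl2 and Tween 20; Dosing: single compound dose of 20 µM, 1% DMSO final; Schedule: 16 min reaction at room temperature; Measured by: red resorufin fluorescence at 544/590 nm excitation/emission.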
ABCB6 inh MLPCN: human ABCB6 transporter inhibition; K562-ABCB6 porphyrin accumulation, flow cytometry, 1 h; active compounds read low; Q9NP58; fluorescence ratio to DMSO, % at 10 µM; hit rate 0.19% among 360,000;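 active means fluorescence ratio to DMSO below 75%, the collection mean minus 3 SD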;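 further: signal is porphyrin accumulated inside mitochondria; 100% equals median channel fluorescence of DMSO control wells; lower ratio means ABCB6 inhibition with less porphyrin fluorescence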
FLuc inhib CS: Photinus pyralis luciferase inhibition counter-screen; inhibition, % at 10 µM; hit rate 1.5% among 200,000; AID 1006; ATPLite firefly luciferase biochemical luminescence, 10 min;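 active means inhibition above about 50% when tested at 10 µM, limit read from the data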
Target sequence (P08659 whole entry, looked up): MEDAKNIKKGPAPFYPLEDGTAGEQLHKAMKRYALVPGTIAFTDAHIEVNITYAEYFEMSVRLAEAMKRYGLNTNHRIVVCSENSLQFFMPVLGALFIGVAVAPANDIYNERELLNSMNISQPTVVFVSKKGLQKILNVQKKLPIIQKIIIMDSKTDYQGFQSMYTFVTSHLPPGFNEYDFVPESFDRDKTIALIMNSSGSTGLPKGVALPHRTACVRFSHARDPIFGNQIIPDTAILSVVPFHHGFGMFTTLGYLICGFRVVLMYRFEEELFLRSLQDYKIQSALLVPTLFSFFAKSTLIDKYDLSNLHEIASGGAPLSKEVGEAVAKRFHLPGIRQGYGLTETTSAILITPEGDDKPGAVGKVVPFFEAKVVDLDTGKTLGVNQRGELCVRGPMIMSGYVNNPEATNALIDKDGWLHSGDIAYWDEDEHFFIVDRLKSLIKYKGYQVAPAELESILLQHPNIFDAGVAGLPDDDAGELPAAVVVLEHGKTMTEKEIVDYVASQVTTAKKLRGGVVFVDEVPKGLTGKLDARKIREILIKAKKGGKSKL
ABCG2 block: blocks JC-1 efflux by human ABCG2 transporter; hit rate 0.1% among 190,000; inhibition, % at 6.6 µM; IgMXP3 cells, flow cytometry;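 active means inhibition above 80%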;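 further: 0% = DMSO and 100% = nicardipine control wells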
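Test system: ABCG2 IgMXP3 and barcoded ABCB1 CCRF-Adr cell mix; Schedule: cells with compound and JC-1, 10 min at 25 °C, rotating, no wash; Technique: flow cytometry of retained JC-1 fluorescence; Measure: % inhibition of efflux relative to nicardipine and DMSO; Controls: nicardipine high and DMSO low controls.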
FLuc stim CS: firefly luciferase counter-screen for stimulation assays; ATPlite luciferase biochemical, luminescence, 10 min; 0 = ATP-free wells, 1 = DMSO control; activation factor at 10 µM; 200,000 tested, under 10 active; P08659;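 active means luciferase activation factor, scaled between plate controls, of at least 2 with compound at 10 µM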
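Assay system – cell-free luciferase reagent · Medium – PBS-based ATP solution · Dosing – test compounds dosed from 2 mM stocks in 100% DMSO · Timing – 10 min, room temperature · Technique – light output (luminescence) · Measure – luminescence gain marking luciferase activators · Controls – No-ATP low control, compound-free enzyme-plus-ATP high control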
ABCB6 inh CP1: inhibitors of human ABC transporter ABCB6. ratio response (% of DMSO), % at 10 µM. shares compounds with ABCB6 inh MLPCN. K562-ABCB6 porphyrin accumulation, flow cytometry, 1 h; active compounds read low. 700 tested, under 10 active. AID 602430;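 active means repeat-averaged ratio response below 75% of DMSO, the collection mean minus 3 SD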;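 further: median porphyrin fluorescence at 575 nm with 488 nm excitation from mitochondria; lower ratio means less porphyrin signal so ABCB6 inhibition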
An asterisk follows results filed as active; / = no result shown. Shown is part of a subset that was picked to be rich in hits.

SMILES | ABCB1 inh | Diaph act CS | ABCB6 inh MLPCN | FLuc inhib CS | ABCG2 block | FLuc stim CS | ABCB6 inh CP1
O=C(Nc1cc(Cl)ccc1F)C1=COCCO1 | / | / | 95.0 | / | / | / | /
CCCNC(=O)COC(=O)c1ccccc1C(=O)c1ccc(Cl)c([N+](=O)[O-])c1 | 4.1 | 0.9 | 57.0* | -8.6 | 1.3 | 1.1 | 93.0
COC(=O)Cc1c(C)c2ccc(OCC(=O)N3CCCC(C)C3)c(C)c2oc1=O (centres undefined) | / | / | 94.0 | / | / | / | /
CN(CC(=O)Nc1c(Cl)cccc1Cl)C(=O)Cc1cccs1 | / | / | 103.0 | / | / | / | /
COc1ccccc1C1NC(=O)c2ccccc2O1 (centres undefined) | / | / | 99.0 | / | / | / | /
CC(C)(C)c1cc(NC(=O)COC(=O)c2ccc3c(=O)n4c(nc3c2)CCC4)n(-c2ccccc2)n1 | 4.9 | 0.9 | 69.0* | -0.6 | 17.7 | 1 | 101.0
COc1cc(NC(=O)COC(=O)CCCC2=NS(=O)(=O)c3ccccc3N2)cc(OC)c1 | / | / | 97.0 | / | / | / | 100.0
CC(=O)Nc1ccc(N=Cc2c(O)c3ccccc3oc2=O)cc1 | / | / | 95.0 | / | / | / | /
Cc1nnc(SCC(=O)NNC(=O)c2ccc(F)cc2)n1Cc1ccccc1 | / | / | 91.0 | / | / | / | /
Clc1ccc(Cl)c(OCCN2CCCC2)c1 | / | / | 49.0* | / | / | / | 105.0
COc1ccc([N+](=O)[O-])cc1NC(=O)C1CCCO1 (centres undefined) | 0.7 | 0.9 | 71.0* | -3.4 | 13.8 | 1 | 101.0
CC(C)c1cc(NCCOCCO)n2c(nc3ccccc32)c1C#N | / | / | 73.0* | / | / | / | 99.0
COc1ccc(C=NNC(=S)NN=Cc2ccc(OC)c(OC)c2)cc1OC | / | / | 84.0 | / | / | / | /
OCCCNc1cc(-c2ccccc2)nc2cc(-c3ccc(F)cc3)nn12 | / | / | 98.0 | / | / | / | /
COc1ccc(C2=NC(c3ccccc3)CO2)cc1 (centres undefined) | -0.2 | 1 | / | 26.6 | 0.1 | 0.7 | /
O=C(COC(=O)CCS(=O)(=O)c1ccccc1)NC(=O)c1ccc(OC(F)F)cc1 | / | / | 100.0 | / | / | / | /
CCCC(=O)O[C@@H]1C[C@@H](C)N(C(=O)c2ccccc2)c2ccc(C)cc21 | 2.2 | 0.8 | 72.0* | -5.8 | 9.4 | 1.1 | 100.0
COc1ccc(O)c(/C=N/n2c(-c3ccco3)csc2=Nc2cccnc2)c1 | 0.8 | 0.9 | 96.0 | -2.7 | 3.0 | 1 | /
O=S(=O)(c1ccc2nc(-c3ccccc3)[nH]c2c1)N1CCN(c2cccc(Cl)c2)CC1 | -0.4 | 0.9 | 58.0* | -9.2 | -1.2 | 1.1 | 101.0
CCn1cc([N+](=O)[O-])c(C(=O)Nc2ccn(Cc3ccccc3F)n2)n1 | 0.3 | 0.9 | 71.0* | -8.6 | 2.7 | 1.1 | 103.0
O=C1c2ccccc2C(=O)N1CCc1csc(-c2cccc(F)c2)n1 | 0.5 | 0.7 | 72.0* | -4.4 | 10.0 | 1 | 98.0
COc1ccccc1/C=C/C(=O)Nc1cccc(C(C)=O)c1 | -1.1 | 0.9 | 103.0 | 17.0 | -2.6 | 0.8 | /
CCCOc1ccc(C(CC(=O)O)NC(=O)c2ccc3c(c2)OCO3)cc1 (centres undefined) | 1.1 | 0.9 | 57.0* | -5.6 | -1.2 | 1.1 | 101.0
C=CC[C@H](CC(=O)OC(C)(C)C)C(=O)OC[C@H]1CCCN1C(=O)[C@H](CC=C)CC(=O)NCCO | / | / | 98.0 | / | / | / | /
O=C(CNC(=O)c1ccc(Br)o1)Nc1cccc(S(=O)(=O)N2CCOCC2)c1 | / | / | 100.0 | / | / | / | /
Cc1nn2c(N3CCN(C4CCCC4)CC3)cc(C(C)(C)C)nc2c1-c1ccccc1 | 1.0 | 0.9 | 57.0* | -11.6 | 5.7 | 1.1 | 104.0
Cc1ccc(CC2CC(=O)N(CCc3ccc4c(c3)OCO4)C2=O)cc1 (centres undefined) | 0.3 | 0.8 | 74.0* | -9.4 | 1.7 | 1.1 | 98.0
